HTRA1 inhibitor – inhibitors of human serine peptidase HTRA1 | AID 504803 | inhibition, % at 5.96 µM | 340,000 compounds, 0.5% hits | recombinant HTRA1, FP-rhodamine activity-based probe, fluorescence polarization | Q92743; in the data active means inhibition above about 36%;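 further: 0% = enzyme with DMSO and 100% = wells lacking enzyme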
SIAE primary – human SIAE inhibition, primary screen; Q9HAT2; 370,000 compounds, 0.69% hits; AID 1053197; inhibition, % at 9.66 µM; SIAE FP-Rh probe binding, fluorescence polarization;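 active means inhibition above a cutoff: mean of compounds within the control limits plus 3 SD of those, cut at about 17% in these data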;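 further: 0% = plate median of compound wells and 100% = probe without SIAE protein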
ABHD4 inh – inhibits mouse alpha/beta hydrolase domain 4 | 370,000 compounds, 0.54% hits | inhibition, % at 8.92 µM | Q8VD66 | purified mABHD4, FP-Rh probe fluorescence polarization;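 active means inhibition exceeding the mean over every tested compound plus 3 SD, cut at about 30% in these data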;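 further: 0% = plate median of compound wells and 100% = S159A mutant with DMSO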
Target sequence (Q8VD66 whole entry, looked up, the tested form may be a part): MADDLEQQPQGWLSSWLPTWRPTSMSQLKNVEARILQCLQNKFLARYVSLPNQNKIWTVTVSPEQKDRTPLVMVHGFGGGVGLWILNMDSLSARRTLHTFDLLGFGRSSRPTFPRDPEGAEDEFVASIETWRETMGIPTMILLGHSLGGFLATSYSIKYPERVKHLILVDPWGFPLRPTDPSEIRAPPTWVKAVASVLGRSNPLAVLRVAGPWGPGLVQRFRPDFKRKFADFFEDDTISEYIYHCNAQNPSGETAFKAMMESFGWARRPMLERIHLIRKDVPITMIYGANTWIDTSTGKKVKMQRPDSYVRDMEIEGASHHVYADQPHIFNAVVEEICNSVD
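Test system: mouse ABHD4 enzyme, wild type. Reagent: FP-Rh fluorescent activity-based probe, added after compound pre-incubation. Timing: pre-incubation 45 min, probe exposure 60 min, at 25 °C. Technique: FP readout, ex 525 nm / em 598 nm. Benchmarks: high control S159A mutant with DMSO, low control median of compound wells.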
ARNT TACC3 PPI – ARNT/TACC3 interaction disruption; Q9Y6A5; AlphaScreen His-ARNT PAS-B/GST-TACC3 binding, luminescence; TACC3 fragment carries E629A point mutation; inhibition, % at 9.99 µM; 390,000 compounds, 0.66% hits; AID 623870;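 active means mean inhibition of replicates at least 50% and at least half of replicates each reaching 50%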;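 further: 0% = complete ARNT plus TACC3 wells and 100% = ARNT alone without TACC3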
TCR CD3 inh – blocks the human TCR-CD3 interaction; 360,000 compounds, 0.37% hits; inhibition, % at 9.4 µM; AID 651800; TAMRA-labeled TCR probe fluorescence, biochemical; in the data active means inhibition above about 19%;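 further: recombinant mutant TCR 2C K166C tagged with TAMRA read by polarization; 0% = receptor in buffer alone and 100% = receptor with positive control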
SIAE confirm – confirmation of human SIAE inhibitors; SIAE FP-Rh activity-based probe, fluorescence polarization; shares compounds with SIAE primary; AID 1117263; 2,300 compounds, 13% hits; inhibition, % at 9.66 µM;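 active means mean inhibition of the replicates above the hit cutoff set in the primary screen, cut at about 17% in these data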;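 further: 0% = SIAE with DMSO and probe and 100% = probe without SIAE; inhibitors lower polarization as more probe stays unbound to SIAE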
* hit, by the source's call; · = no result shown. Rows were chosen to be rich in hits. Some 1.8% of all compounds tested hit in one or more screens of this group.

SMILES	HTRA1 inhibitor	SIAE primary	ABHD4 inh	ARNT TACC3 PPI	TCR CD3 inh	SIAE confirm
CN(C)c1ccc(NC(=O)CSc2nc(N)c(C(=O)Nc3ccc(N(C)C)cc3)s2)cc1	5	20*	4	·	-2	9
CCCCN1CCN=C1N(C)C	4	17*	0	-7	6	3
CCNCc1ccccc1OCc1ccccc1	4	6	1	-4	0	·
C/C(=N\NC(=O)c1ccccc1O)c1cccc(NC(=O)c2ccccc2)c1	20	6	4	-2	7	·
COc1ccc(OC)c2c1C(=O)C(Cl)=C(Cl)C2=O	0	10	24	-2	-4	·
O=c1[nH]c2cc(Cl)cc([N+](=O)[O-])c2c2ccc(Cl)cc12	-6	-3	7	·	5	·
CC(=O)Nc1nnc(SCC(=O)NC(C)(C)C)s1	-3	21*	5	-1	7	-9
CCOC(=O)N1N=C(C)CC1(O)c1ccccc1 (configuration not stated)	-3	-1	-1	-6	3	·
COc1cccc(NC(=O)C[C@H]2CC[C@@H]3[C@@H](COc4ccc(NC(=O)c5ccccc5F)cc4C(=O)N3C)O2)c1	·	·	·	-9	·	·
C[C@@H]1CN([C@H](C)CO)C(=O)c2cccc(NS(=O)(=O)c3cn(C)cn3)c2O[C@H]1CN(C)S(=O)(=O)c1ccccc1	·	·	·	-7	·	·
CC(Oc1cc2oc(=O)c3c(c2cc1Cl)CCC3)C(=O)N1C[C@H]2C[C@@H](C1)c1cccc(=O)n1C2 (some centres not stated)	-9	18*	8	-10	0	0
Cc1ccc(S(=O)(=O)Nc2ccc3c(c2)C(=O)N([C@H](C)CO)C[C@@H](C)[C@@H](CN(C)Cc2ccccc2)OCCCC[C@H](C)O3)cc1	·	·	·	8	·	·
COCCNc1nc(NCc2ccc(NC(C)=O)cc2)c2sc(-c3ccccc3)cc2n1	·	27*	22	·	-10	18*
C[C@H]1CN([C@@H](C)CO)C(=O)c2cc(C#CC3CCCCC3)cnc2O[C@H]1CN(C)S(=O)(=O)c1ccc(F)cc1	·	·	·	-5	·	·
C=C1CCC[C@]2(C)C[C@H]3OC(=O)C(CNCCN(CC)CC)[C@H]3CC12 (some centres not stated)	-2	22*	11	-10	2	0
CSc1ccc(/C=C/C(=O)c2ccc(NC(=O)Cc3ccccc3)cc2)cc1	-54	31*	-11	-5	51*	45*
O=C1C(Cl)=C(N2CCCCC2)C(=O)N1Cc1ccccc1	-10	18*	2	7	8	1
Fc1ccc2nc(Nc3nc4cc5c(cc4s3)OCO5)sc2c1	0	25*	7	-7	-3	8
CN(C)CCCNC(=O)C[C@H]1CC[C@H](NS(=O)(=O)c2ccc(F)cc2)[C@H](CO)O1	·	·	·	-5	·	·
CN(C)C(=O)c1ccc(-c2ccc([C@H]3[C@@H](CO)N4CCCCN(C(=O)C5CCC5)C[C@H]34)cc2)cc1	·	·	·	2	·	·
O=c1/c(=C/c2ccc(O)c([N+](=O)[O-])c2)sc2nc3ccccc3n12	·	-18	5	-2	2	·
COC(=O)C(NC(=O)c1ccco1)(Nc1ccc(Br)cn1)C(F)(F)F (configuration not stated)	-4	22*	2	10	-14	0
CO[C@@H]1CN(C)C(=O)c2cc(NC(=O)c3ccc(F)cc3)ccc2OC[C@H](C)N(C(C)=O)C[C@H]1C	·	·	·	-10	·	·
CC(=O)NC(C)c1cc(Cl)c2ccccc2c1O (configuration not stated)	-1	6	0	-8	2	·
CCCOc1ccc(C(=O)N/N=C/c2c[nH]c3ccc(Br)cc23)cc1	1	19*	-7	30	0	-12
SMILES	HTRA1 inhibitor	SIAE primary	ABHD4 inh	ARNT TACC3 PPI	TCR CD3 inh	SIAE confirm
CC(=O)N(C)C[C@@H]1Oc2cc(C#CC(C)(C)O)ccc2S(=O)(=O)N([C@H](C)CO)C[C@@H]1C	·	·	·	-6	·	·
C[C@H]1CN([C@@H](C)CO)C(=O)Cc2cc(NS(=O)(=O)c3cn(C)cn3)ccc2O[C@H]1CN(C)S(=O)(=O)c1ccccc1	·	·	·	-11	·	·
CO[C@@H]1CN(C)C(=O)c2ccc(NS(=O)(=O)c3ccccc3C)cc2OC[C@@H](C)NC[C@H]1C	·	·	·	-3	·	·
NC(=S)N/N=C1\CCOc2ccc(Cl)cc21	-2	18*	10	5	-6	-2
CC(C)C#Cc1ccc2c(c1)O[C@@H](CN(C)C(=O)c1cnccn1)[C@H](C)CN([C@H](C)CO)S2(=O)=O	·	·	·	-1	·	·
O=C(Oc1cccc2c(O)cccc12)c1ccco1	24	18*	24	2	3	-2
CCc1nc(C)cn1S(=O)(=O)c1cc(C)c(OC)c(C)c1C	-1	37*	4	-5	5	-2
COc1ccc(CNc2ccc3c(c2)ncn3C)cc1OC	1	18*	5	-6	1	6
O=C(CN1CCN(c2ccccc2O)CC1)NC(c1ccccc1)c1ccccc1	-8	18*	-7	1	-1	4
COc1ccc2nc(C)cc(N/N=C/c3cccc(OC)c3O)c2c1	7	24*	25	45	1	18*
Cc1cc(/C([O-])=C(/C(=S)Nc2ccccc2)[n+]2ccccc2)c(C)n1-c1ccccc1	20	4	7	21	-2	·
Cc1c(O)ccc2c(CN3CCN(Cc4ccccc4)CC3)cc(=O)oc12	0	4	-3	4	2	·
C[C@H]1CN([C@@H](C)CO)S(=O)(=O)c2ccc(C3=CCCC3)cc2O[C@@H]1CN(C)CC1CCOCC1	·	·	·	12	·	·
N#C/C(=C\c1cc2ccccc2nc1N1CCOCC1)C(=O)Nc1ccc(N2CCOCC2)cc1	0	20*	0	-22	-8	7
C[C@@H]1CN([C@@H](C)CO)C(=O)Cc2cc(NC(=O)NC3CCCCC3)ccc2O[C@H]1CN(C)S(C)(=O)=O	·	·	·	-1	·	·
CCc1ccccc1NC(=O)CN(C)C(=O)CSc1nn(-c2ccc(F)cc2)c(=S)s1	-9	18*	-11	15	-1	0
C[C@H]1CN([C@@H](C)CO)C(=O)Cc2cc(NC(=O)Nc3cccc4ccccc34)ccc2O[C@H]1CN(C)Cc1ccc(Oc2ccccc2)cc1	·	·	·	42	·	·
COc1ccc(/C=C2\N=C3CCCCCN3C2=O)cc1OC	11	110*	-2	-5	-2	5
CCNC(=O)Nc1ccc2c(c1)C(=O)N(C)[C@@H]1CC[C@@H](CC(=O)NCc3cccc(F)c3)O[C@H]1CO2	·	·	·	-34	·	·
CCOC(=O)c1c[nH]n(-c2ccc(C)cc2)c1=O	-2	18*	3	-6	-4	1
CC(=O)C(C)Oc1ccc(Cc2ncc(C(F)(F)F)cc2Cl)cc1 (configuration not stated)	6	5	-4	3	0	·
COc1ccc(Oc2cn[nH]c2-c2ccc(O)cc2O)cc1	6	19*	-3	2	4	0
